According to publication PMC12239663 (Journal of the American Chemical Society, 2024):
Like-named read-outs stand apart in the source and are kept apart here.

Experiments:
SgvP mutants = assay: LC-MS by-product analysis of reactions with SgvP mutants; assay type: biochemical, Streptomyces griseoviridis; settings: singly- (m/z = 496) and doubly-oxidized (m/z = 512) by-products, substrate 2
In short: (§1)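 Reactions were run under standard conditions, with a control reaction lacking P450. Peaks containing m/z 496 and m/z 512 were taken as singly- and doubly-oxidized by-products.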

[1] = Stability in aqueous buffer; assay type: physicochemical
SgvP [2] = target: T1, SgvP (Streptomyces griseoviridis, UniProt R9USI6); assay: Type I binding spectra, titration of SgvP with 2
SgvP [3] = target: T1, SgvP; assay: In vitro reconstitution of C–S bond formation, SgvP with CamB/CamA; assay type: biochemical; settings: CamB/CamA as redox partners, relative to Fdx/Fdr
SgvP P237T = assay: Enzymatic reaction with SgvP mutant P237T; assay type: biochemical, Streptomyces griseoviridis; settings: substrate 2; same reaction conditions as wild-type SgvP
[4] = tested on: SgvP P237T with A238 mutated to threonine; assay: Enzymatic reaction with SgvP double mutant P237T, A238 to threonine; assay type: biochemical, Streptomyces griseoviridis; settings: substrate 2; P237T activity partially rescued by mutating A238 to threonine
[5] = Stability under air at ambient temperature; assay type: physicochemical; settings: two weeks
SgvP-RhFRed = assay: Enzymatic reaction with SgvP-RhFRed chimera; assay type: biochemical, Streptomyces griseoviridis; settings: NADP+, Opt13 for NADPH regeneration; without TCEP; LC-MS
NK82 = assay: Activity of homolog P450-RhFRed chimera NK82; assay type: biochemical; settings: cell lysates, range of conditions
SgvP L337F = assay: Enzymatic reaction with SgvP mutant L337F; assay type: biochemical, Streptomyces griseoviridis; settings: substrate 2; same reaction conditions as wild-type SgvP
In short: as §1

[6] = Behavior toward chemical oxidants; assay type: physicochemical
YY64 = assay: Activity of homolog P450-RhFRed chimera YY64; assay type: biochemical; settings: cell lysates, range of conditions
FNS2 = assay: Activity of homolog P450-RhFRed chimera FNS2; assay type: biochemical; settings: cell lysates, range of conditions
SgvP [7] = target: T1, SgvP; assay type: biochemical; settings: Fdx/Fdr, Opt13, NADP+, TCEP, no apparent intermediates detected
In short: as §1

With pre-griseoviridin [compound 2] the by-products formed (SgvP mutants) was “several oxidized by-products had formed”, the “disulfide formation with TCEP” value ([1]; TCEP added to the reaction mixture as a reductant) was “disulfide formation was effectively prevented” and the “product in absence of SgvP-RhFRed or in buffer and co-solvent alone” value ([1]; aqueous conditions, exposure to oxygen, no TCEP, LC-MS) was “disulfide as the only product”. The binding spectrum type (SgvP [2]; SgvP incubated with various concentrations of 2) was “characteristic type I binding spectrum”, the “Kd relative to that of TleB (fold lower)” value (SgvP [2]; SgvP–2 Kd lower than TleB Kd) was 2.5 fold and the “Kd relative to that of PtmO5” value (SgvP [2]; SgvP–2 Kd vs PtmO5 Kd) was “one order of magnitude higher”. For the same substance, the “λmax after shift on binding of 2” value (SgvP [2]; type I binding spectrum, λmax shifted from 421 nm) was 386 nm, the “conversion to griseoviridin (1)” value (SgvP [3]) was “Analogous results” and the “NMR yield of griseoviridin” value (SgvP P237T) was 7%. The “NMR yield of griseoviridin” value [4] was 25%, the “stability: degradation” value [5] was “remarkably stable, with no discernable degradation even after two weeks” and the “product of incubation with SgvP-RhFRed” value (SgvP-RhFRed) was “yielded only disulfide”. The “activity of homolog chimera with 2” value (NK82) was “none of the homologs exhibited any activity”, the “activity relative to wild-type enzyme” value (SgvP L337F) was “comparable – if not slightly enhanced – activity to the wild-type enzyme” and the “production of 1 with chemical oxidants” value ([6]; mCPBA or basic H2O2) was “we did not observe the production of 1”. For the same substance, the “outcome of treatment with mCPBA” value ([6]; mCPBA, crude NMR, sulfinic and sulfonic acids of 2 tentatively detected by LC-MS) was “intractable mixture”, the “outcome of treatment with basic H2O2” value ([6]; series of basic hydrogen peroxide conditions) was “ester hydrolysis, S-oxidation, or broad degradation” and the “activity of homolog chimera with 2” value (YY64) was “none of the homologs exhibited any activity”. The “activity of homolog chimera with 2” value (FNS2) was “none of the homologs exhibited any activity” and the “conversion to griseoviridin (1)” value (SgvP [7]) was “nearly full conversion to griseoviridin (1) in approximately three hours”.
